Among the data in ChEMBL document CHEMBL1144441, “Identification of a novel cardenolide (2''-oxovoruscharin) from Calotropis procera and the hemisynthesis of novel derivatives displaying potent in vitro antitumor activities and high in vivo tolerance: structure-activity relationship analyses” (J Med Chem, 2005) are MTD and IC50 values, retold here.

One assay concerns Mus musculus. Description: Maximum tolerated dose after intraperitoneal administration in mouse (period of 28 days). The assay is classed as functional. The method in brief:
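Healthy, non-tumour-bearing B6D2F1 mice given one acute intraperitoneal dose, three mice per dose group, doses 5, 10, 20, 40, 80, 120 and 160 mg/kg. Survival and body weight followed for 28 days after injection. MTD is the highest single dose causing no deaths over the period.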

The test system of the next assay is LoVo. The assay can be described thus: Concentration required for 50% growth inhibition of human LoVo cancer cell lines after 3 days of culture. The assay is classed as functional, cell-based. To be noted: 72 h. In short, it runs like this: (§1)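 MTT overall-growth assay on the five lines. Cells were plated for 24 h at 10 000–40 000 cells/mL, depending on cell type. Nine concentrations from 10^-9 to 10^-5 M in semilog steps were applied for 72 h. Formazan was read at 570 nm against a 630 nm reference, in sextuplicate. IC50 = concentration reducing overall growth by 50% versus untreated control.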

Another assay concerns U373 MG. Description: Concentration required for 50% growth inhibition of human U373 cancer cell lines after 3 days of culture. The note with it: 72 h. The assay is classed as functional, cell-based, U-373MG ATCC. In short, it runs like this:
as §1

The test system of the next assay is HCT-15. Description: Concentration required for 50% growth inhibition of human HCT-15 cancer cell lines after 3 days of culture. It is filed as functional, cell-based. The note with it: HCT-15, 72 h. In short, it runs like this:
as §1

The subject of another assay is A549. Description: Concentration required for 50% growth inhibition of human A549 cancer cell lines after 3 days of culture. It is filed as functional, cell-based. To be noted: A549, 72 h. In short, it runs like this:
as §1

A short description of assay [1]: Concentration required for 50% growth inhibition of human Hs 683 cancer cell lines after 3 days of culture. The note with it: 72 h. It is filed as functional, cell-based. In short, it runs like this:
as §1

Assay [2] concerns the target Sodium/potassium-transporting ATPase subunit alpha-1 (Sus scrofa, UniProt P05024). The assay can be described thus: In vitro inhibitory activity against porcine Na+/K+-ATPase. In short, it runs like this:
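Porcine cerebral cortex Na+/K+-ATPase (3 × 10-3 units), preincubated 30 min at 37 °C in 30 mM Tris-HCl pH 7.4, 5 mM MgCl2 with inhibitor (1 to 50 000 nM). ADP formation coupled via pyruvate kinase/lactate dehydrogenase, excess phosphoenolpyruvate, to NADH oxidation.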

The term MTD denotes the highest dose tested that stayed within the study's limit of toxicity. A lower MTD goes with a narrow tolerated range. Usually IC50 stands for the midpoint of a concentration-inhibition curve. Low values mean inhibition by little substance, high ones a need for much substance.

In turn, `C[C@@H]1C[C@@]2(NC(=O)CS2)C2(O)O[C@@H]3C[C@@]4(COC(=O)c5ccccc5)[C@@H](CC[C@@H]5[C@@H]4CC[C@]4(C)[C@@H](C6=CC(=O)OC6)CC[C@]54CO)C[C@H]3O[C@@H]2O1` (stereo partly specified) came in with an MTD in the assay with Mus musculus of more than 40 mg/kg. Also, the IC50 was 2370 nM in the assay on LoVo; 4170 nM with U373 MG; 3620 nM in the assay on HCT-15; 625 nM in the assay on A549; 778 nM in assay [1].
In turn, `C[C@@H]1C[C@@]2(N=C(N)CS2)C2(O[Si](C)(C)C)O[C@@H]3C[C@@]4(CO)[C@@H](CC[C@@H]5[C@@H]4CC[C@]4(C)[C@@H](C6=CC(=O)OC6)CC[C@]54CO[Si](C)(C)C)C[C@H]3O[C@@H]2O1` (stereo partly specified) registered an MTD in the assay on Mus musculus of more than 160 mg/kg. For the same compound, the half-inhibitory concentration (IC50) with LoVo turned out to be 340 nM; with U373 MG it was 925 nM; in assay [2], 1890 nM; in the assay on HCT-15, 454 nM; in the assay with A549, 126 nM; in assay [1] it was 346 nM.
As to `COC(=O)OC[C@]12C[C@H]3OC4(O)[C@@H](O[C@H](C)C[C@@]45N=C(N)CS5)O[C@@H]3C[C@@H]1CC[C@@H]1[C@@H]2CC[C@]2(C)[C@@H](C3=CC(=O)OC3)CC[C@]12CO` (stereo partly specified), the MTD with Mus musculus is more than 40 mg/kg. Further, the IC50 was 245 nM with LoVo; 320 nM in the assay on U373 MG; 442 nM with HCT-15; 42 nM in the assay on A549; 49 nM in assay [1].
Compound `CC(=O)OC[C@]12C[C@H]3OC4(O)[C@@H](O[C@H](C)C[C@@]45NC(=O)CS5)O[C@@H]3C[C@@H]1CC[C@@H]1[C@@H]2CC[C@]2(C)[C@@H](C3=CC(=O)OC3)CC[C@]12CO` (stereo partly specified) had an MTD in the assay on Mus musculus of more than 40 mg/kg. The IC50 with LoVo stood at 2770 nM; in the assay with U373 MG, 4600 nM; with HCT-15 it was 4430 nM; with A549, 1860 nM; in assay [1], 2780 nM.
With `C[C@@H]1C[C@@]2(NC(=O)CS2)C2(O)O[C@@H]3C[C@@]4(COC(=O)CCc5ccccc5)[C@@H](CC[C@@H]5[C@@H]4CC[C@]4(C)[C@@H](C6=CC(=O)OC6)CC[C@]54CO)C[C@H]3O[C@@H]2O1` (stereo partly specified), the MTD in the assay on Mus musculus is more than 40 mg/kg. In addition, the IC50 in the assay on LoVo is more than 10000 nM; in the assay with U373 MG, 4190 nM; in the assay on HCT-15, more than 10000 nM; in the assay on A549 it was more than 10000 nM; in assay [1] it was more than 10000 nM.
For the compound `C[C@@H]1C[C@@]2(N[C@H](CC(=O)c3ccccc3)CS2)C2(O)O[C@@H]3C[C@@]4(C=O)[C@@H](CC[C@@H]5[C@@H]4CC[C@]4(C)[C@@H](C6=CC(=O)OC6)CC[C@]54CO)C[C@H]3O[C@@H]2O1` (stereo partly specified), the MTD in the assay on Mus musculus was 10 mg/kg. Besides, the IC50 was 33 nM in the assay with LoVo; 41 nM with U373 MG; 49 nM with HCT-15; 4 nM in the assay with A549; 7 nM in assay [1].
In turn, `C[C@@H]1C[C@@]2(N[C@H](CC(=O)c3ccccc3)CS2)C2(O)O[C@@H]3C[C@@]4(CO)[C@@H](CC[C@@H]5[C@@H]4CC[C@]4(C)[C@@H](C6=CC(=O)OC6)CC[C@]54CO)C[C@H]3O[C@@H]2O1` (stereo partly specified) registered an MTD in the assay with Mus musculus of 80 mg/kg. Also, the IC50 in the assay on LoVo turned out to be 18 nM; in the assay with U373 MG it was 34 nM; in the assay with HCT-15, 34 nM; with A549 it was 3 nM; in assay [1], 4 nM.
For `Cc1ccc(S(=O)(=O)OC[C@]23C[C@H]4OC5(O)[C@@H](O[C@H](C)C[C@@]56N=C(N)CS6)O[C@@H]4C[C@@H]2CC[C@@H]2[C@@H]3CC[C@]3(C)[C@@H](C4=CC(=O)OC4)CC[C@]23CO)cc1` (stereo partly specified), the MTD in the assay with Mus musculus is 10 mg/kg. Besides, the IC50 with LoVo came out at 1060 nM; in the assay on U373 MG it was 9960 nM; in the assay on HCT-15, 5800 nM; in the assay with A549 it was 2720 nM; in assay [1], 1430 nM.
With `C[C@@H]1C[C@@]2(N[C@@H](CC(=O)c3ccccc3)CS2)C2(O)O[C@@H]3C[C@@]4(C=O)[C@@H](CC[C@@H]5[C@@H]4CC[C@]4(C)[C@@H](C6=CC(=O)OC6)CC[C@]54CO)C[C@H]3O[C@@H]2O1` (stereo partly specified), the MTD in the assay on Mus musculus was determined as 10 mg/kg. Besides, the IC50 in the assay with LoVo turned out to be 100 nM; in the assay with U373 MG it was 84 nM; with HCT-15, 92 nM; with A549, 18 nM; in assay [1], 22 nM.
In the assay with Mus musculus, `C[C@@H]1C[C@@]2(NCCS2)[C@]2(O)O[C@@H]3C[C@@]4(C=O)[C@@H](CC[C@@H]5[C@@H]4CC[C@]4(C)[C@@H](C6=CC(=O)OC6)CC[C@]54O)C[C@H]3O[C@@H]2O1` had an MTD of 1.25 mg/kg. Also, the 50% inhibitory concentration (IC50) came out at 17 nM in the assay with LoVo; 32 nM in the assay on U373 MG; 27 nM in the assay on HCT-15; 5 nM with A549; 4 nM in assay [1].
`C[C@@H]1C[C@@]2(N[C@@H](CC(=O)c3ccccc3)CS2)C2(O)O[C@@H]3C[C@@]4(CO)[C@@H](CC[C@@H]5[C@@H]4CC[C@]4(C)[C@@H](C6=CC(=O)OC6)CC[C@]54CO)C[C@H]3O[C@@H]2O1` (stereo partly specified) showed an MTD in the assay on Mus musculus of 80 mg/kg. In addition, the IC50 was 18 nM in the assay on LoVo; 38 nM in the assay with U373 MG; 44 nM in the assay with HCT-15; 4 nM in the assay on A549; 4 nM in assay [1].
For `C[C@@H]1C[C@@]2(N=C(N)CS2)C2(O)O[C@@H]3C[C@@]4(COC(=O)CCc5ccccc5)[C@@H](CC[C@@H]5[C@@H]4CC[C@]4(C)[C@@H](C6=CC(=O)OC6)CC[C@]54CO)C[C@H]3O[C@@H]2O1` (stereo partly specified), the MTD with Mus musculus is more than 40 mg/kg. For the same compound, the IC50 in the assay on LoVo is 4840 nM; in the assay with U373 MG, more than 10000 nM; with HCT-15, more than 10000 nM; in the assay on A549, 4730 nM; in assay [1] it was more than 10000 nM.
Take `C[C@@H]1C[C@@]2(NC(=O)CS2)C2(O)O[C@@H]3C[C@@]4(COS(C)(=O)=O)[C@@H](CC[C@@H]5[C@@H]4CC[C@]4(C)[C@@H](C6=CC(=O)OC6)CC[C@]54CO)C[C@H]3O[C@@H]2O1` (stereo partly specified): the IC50 with LoVo is 8390 nM; with U373 MG, 7310 nM; in the assay on HCT-15 it was more than 10000 nM; in the assay on A549, 3650 nM; in assay [1], 3420 nM.
As to `C[C@@H]1C[C@@]2(NC(=O)CS2)C2(O[Si](C)(C)C)O[C@@H]3C[C@@]4(CO[Si](C)(C)C)[C@@H](CC[C@@H]5[C@@H]4CC[C@]4(C)[C@@H](C6=CC(=O)OC6)CC[C@]54CO[Si](C)(C)C)C[C@H]3O[C@@H]2O1` (stereo partly specified), the concentration for half-maximal inhibition (IC50) in the assay with LoVo was found to be 931 nM; with U373 MG, 3720 nM; in the assay on HCT-15 it was 2690 nM; in the assay on A549 it was 657 nM; in assay [1], 525 nM.
Turning to `C[C@@H]1C[C@@]2(NCCS2)C2(O)O[C@@H]3C[C@@]4(CO)[C@@H](CC[C@@H]5[C@@H]4CC[C@]4(C)[C@@H](C6=CC(=O)OC6)CC[C@]54CO)C[C@H]3O[C@@H]2O1` (stereo partly specified), the MTD in the assay on Mus musculus was 5 mg/kg. The IC50 in the assay with LoVo worked out at 13 nM; in the assay on U373 MG, 31 nM; in the assay on HCT-15, 21 nM; with A549, 4 nM; in assay [1] it was 3 nM.
Consider `C[C@@H]1C[C@@]2(N=C(N)CS2)C2(O)O[C@@H]3C[C@@]4(C=O)[C@@H](CC[C@@H]5[C@@H]4CC[C@]4(C)[C@@H](C6=CC(=O)OC6)CC[C@]54CO)C[C@H]3O[C@@H]2O1` (stereo partly specified), for which the MTD with Mus musculus worked out at 10 mg/kg. The IC50 with LoVo is 5 nM; with U373 MG, 34 nM; with HCT-15, 27 nM; in the assay with A549 it was 9 nM; in assay [1] it was 4 nM.
`C[C@@H]1C[C@@]2(N[C@H](CC(O)c3ccccc3)CS2)C2(O)O[C@@H]3C[C@@]4(CO)[C@@H](CC[C@@H]5[C@@H]4CC[C@]4(C)[C@@H](C6=CC(=O)OC6)CC[C@]54CO)C[C@H]3O[C@@H]2O1` (stereo partly specified): the IC50 came to 19 nM with LoVo; 28 nM in the assay on U373 MG; 31 nM in the assay on HCT-15; 2 nM in the assay with A549; 3 nM in assay [1].
In the assay on Mus musculus, `CC(O)CCC(=O)OC[C@]12C[C@H]3OC4(O)[C@@H](O[C@H](C)C[C@@]45NC(=O)CS5)O[C@@H]3C[C@@H]1CC[C@@H]1[C@@H]2CC[C@]2(C)[C@@H](C3=CC(=O)OC3)CC[C@]12CO` (stereo partly specified) yielded a maximal tolerated dose (MTD) of more than 40 mg/kg. For the same compound, the concentration for half-maximal inhibition (IC50) stood at 1560 nM with LoVo; 1190 nM with U373 MG; 1500 nM in the assay with HCT-15; 414 nM in the assay with A549; 370 nM in assay [1].
As to `Cc1ccc(S(=O)(=O)OC[C@]23C[C@H]4OC5(O)[C@@H](O[C@H](C)C[C@@]56NC(=O)CS6)O[C@@H]4C[C@@H]2CC[C@@H]2[C@@H]3CC[C@]3(C)[C@@H](C4=CC(=O)OC4)CC[C@]23CO)cc1` (stereo partly specified), the IC50 was found to be 89 nM in the assay on LoVo; 326 nM in the assay with U373 MG; 382 nM with HCT-15; 48 nM in the assay with A549; 45 nM in assay [1].
